The values that follow come from ChEMBL document CHEMBL1123835, “Synthesis and biological properties of actinomycin D chromophoric analogues substituted at the 7-carbon with aziridine and aminopropoxy functions” (1987).

One assay concerns B16. Briefly: compound was evaluated in vitro for growth inhibition of B16 (Murine melanoma cell line) cell. It counts as functional. To be noted: Mus musculus, read-out: ID50 (the source's name). The gist of the method:
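Murine B16 melanoma cells were grown as a monolayer culture in log-phase growth. Compounds were dissolved in Me2SO/saline, with under 1% Me2SO in the final growth medium. ID50 (ng/mL) is the concentration giving 50% growth inhibition after 48 h, averaged over three experiments.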

A further assay has as its system CCRF-CEM. The assay is described as follows: In vitro growth inhibition of CCRF-CEM (Human leukemic lymphoblastic) cell. It counts as functional. The note with it: read-out: ID50 (the source's name). The gist of the method: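 Human CCRF-CEM lymphoblastic leukemia cells were grown in continuous spinner (suspension) culture in log phase. Compounds were dissolved in Me2SO/saline, with under 1% Me2SO in the final medium. ID50 (ng/mL) is the concentration giving 50% growth inhibition at 48 h, averaged over three experiments.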

Assay [1] can be described thus: Compound was evaluated for the elevation in temperature (degrees Centigrade) for thermal denaturation of DNA.
The nature of assay [2]: Compound was evaluated for the elevation in temperature (degrees Celsius) for thermal denaturation of DNA. The gist of the method:
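Calf-thymus DNA at 5.2 × 10^-5 M with drug at 2.5 × 10^-5 M in 0.01 M phosphate buffer (pH 7) with 10^-5 M EDTA. Thermal denaturation curves were recorded on a thermoprogrammed spectrophotometer with a quartz cell. ΔTm = Tm of DNA–drug complex minus Tm of DNA, with melting in the 67-85 °C range.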

Molecules are shown by their SMILES. ≈ marks a conversion by molar mass, not a printed value. *1 amine or outer side, *2 acyl side, *3 side chain or, on linkers, in order; H or OH if unused. Where a SMILES comes first, the peptide text is derived from it. Bridges are numbered along the chain shown (N, C = ends). Roman numbers before positions name the chains, in order. [ ]: non-standard residue; d: D form. Actinocin(1to9) = Cc1c2oc3c(C)ccc(C(=O)[*:2])c3nc-2c(C(=O)[*:1])c(N)c1=O; NMeV = CN[C@H](C(=O)O)C(C)C; Sar = CNCC(=O)O

In the case of `Cc1c2oc3c(C)c(OCC4CN4)cc(C(=O)NC4C(=O)N[C@H](C(C)C)C(=O)N5CCC[C@H]5C(=O)N(C)CC(=O)N(C)[C@@H](C(C)C)C(=O)O[C@H]4C)c3nc-2c(C(=O)NC2C(=O)N[C@H](C(C)C)C(=O)N3CCC[C@H]3C(=O)N(C)CC(=O)N(C)[C@@H](C(C)C)C(=O)O[C@H]2C)c(N)c1=O` (some centres not stated), the results for the IC50 with B16 and with CCRF-CEM were 0.11 µg/mL (≈ 0.0829 µM) and 0.076 µg/mL (≈ 0.0573 µM), respectively. In assay [1], this compound showed a Change in Tm of 2.8.
The compound `C=CCOc1cc(C(=O)NC2C(=O)N[C@H](C(C)C)C(=O)N3CCC[C@H]3C(=O)N(C)CC(=O)N(C)[C@@H](C(C)C)C(=O)O[C@H]2C)c2nc3c(C(=O)NC4C(=O)N[C@H](C(C)C)C(=O)N5CCC[C@H]5C(=O)N(C)CC(=O)N(C)[C@@H](C(C)C)C(=O)O[C@H]4C)c(N)c(=O)c(C)c-3oc2c1C` (some centres not stated) registered a Change in Tm in assay [2] of 6.8. The IC50 is more than 1 µg/mL with B16 and more than 0.75 µg/mL in the assay with CCRF-CEM.
Taken in the same sequence, the figures for `Cc1c2oc3c(C)c(OCC(C)N)cc(C(=O)NC4C(=O)N[C@H](C(C)C)C(=O)N5CCC[C@H]5C(=O)N(C)CC(=O)N(C)[C@@H](C(C)C)C(=O)O[C@H]4C)c3nc-2c(C(=O)NC2C(=O)N[C@H](C(C)C)C(=O)N3CCC[C@H]3C(=O)N(C)CC(=O)N(C)[C@@H](C(C)C)C(=O)O[C@H]2C)c(N)c1=O` (some centres not stated) were 4.8, 0.055 µg/mL (≈ 0.0414 µM) and 0.06 µg/mL (≈ 0.0452 µM).
The corresponding values for `Cc1c2oc3c(C)ccc(C(=O)N[C@@H]4C(=O)N[C@H](C(C)C)C(=O)N5CCC[C@H]5C(=O)N(C)CC(=O)N(C)[C@@H](C(C)C)C(=O)O[C@@H]4C)c3nc-2c(C(=O)N[C@@H]2C(=O)N[C@H](C(C)C)C(=O)N3CCC[C@H]3C(=O)N(C)CC(=O)N(C)[C@@H](C(C)C)C(=O)O[C@@H]2C)c(N)c1=O` [DACTINOMYCIN] (I: T[dV]P[Sar][NMeV] / II: T[dV]P[Sar][NMeV]; ester I:1-I:C, II:1-II:C; linker I:N-II:N via Actinocin(1to9)) are 8, 0.0033 µg/mL (≈ 0.00263 µM) and 0.013 µg/mL (≈ 0.0104 µM).
